Results from ChEMBL document CHEMBL5233208, “Optimization of P2Y12 Antagonist Ethyl 6-(4-((Benzylsulfonyl)carbamoyl)piperidin-1-yl)-5-cyano-2-methylnicotinate (AZD1283) Led to the Discovery of an Oral Antiplatelet Agent with Improved Druglike Properties” (J Med Chem, 2019).
pIC50: −log10 of the molar value. Calls of active or inactive are those of the source. The rule behind the calls is not given here.

Assays:
[1] = Metabolic stability in human liver microsomes assessed as intrinsic clearance at 0.1 µM measured up to 60 mins in presence of NADPH regeneration system by LC-MS/MS analysis; conditions: 1 h
Homo sapiens = species: Homo sapiens; assay: Antiplatelet activity in human platelet-rich plasma assessed as inhibition of ADP-induced platelet aggregation by aggregometry; type: functional
Summary of the method: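 Human PRP from healthy donors free of aspirin/NSAIDs for at least two weeks, drawn into ACD; PRP spun at 300 g for 10 min, PPP at 2000 g. Compound in 0.5% DMSO preincubated 2 min at 37 °C with stirring (900 rpm). Aggregation induced by 10 μM ADP (final) and followed optically for 5 min.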

[2] = MRT in Sprague-Dawley rat at 5 mg/kg,po measured up to 24 hrs by LC-MS/MS analysis; type: ADME, organism-based; conditions: in vivo
Rattus norvegicus [3] = assay: Antithrombotic activity in anesthetized Wistar rat model of tail-bleeding assessed as increase in bleeding time at 40 mg/kg, po administered as single dose measured at 1.5 hrs post dose; type: functional
Summary of the method: (§1)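 Male rats (250–300 g, n = 10 per dose) acclimatized at least 7 days, then dosed by oral gavage. At 1.5 h, anesthetized with 2% pentobarbital i.p. at 50 mg/kg. Tail transected 4 mm from the tip and immersed in saline at 37 °C; bleeding ended when no blood appeared for 30 s. Bleeding time and blood loss weight recorded as mean ± SEM.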

Rattus norvegicus [4] = assay: Antithrombotic activity in anesthetized Wistar rat model of tail-bleeding assessed as increase in bleeding time po administered as single dose measured at 1.5 hrs post dose; type: functional
Summary of the method: as §1

Rattus norvegicus [5] = assay: Antithrombotic activity in anesthetized Wistar rat model of tail-bleeding assessed as increase in bleeding weight at 10 mg/kg, po administered as single dose measured at 1.5 hrs post dose; type: functional
Summary of the method: as §1

[6] = Metabolic stability in rat liver microsomes assessed as half life at […] measured up to 60 mins in presence of NADPH regeneration system by LC-MS/MS analysis; type: ADME, Microsome
Rattus norvegicus [7] = assay: Antithrombotic activity in anesthetized Wistar rat model of tail-bleeding assessed as increase in bleeding weight at 5 mg/kg, po administered as single dose measured at 1.5 hrs post dose; type: functional
Summary of the method: as §1

Rattus norvegicus [8] = assay: Antithrombotic activity in anesthetized Wistar rat model of FeCL3-induced carotid artery thrombosis assessed as reduction in thrombus weight by measuring inhibition of thrombosis formation at 40 mg/kg, po administered as single dose measured at 1.5 hrs post dose; type: functional; design: scale not given: the % may be the effect or the level left
Summary of the method: (§2)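 Compounds in 0.5% CMC-Na given to Wistar rats as a single oral gavage dose (10 mL/kg). Rats anesthetized with 2% pentobarbital i.p. at 50 mg/kg and kept on a heating pad. At 1.5 h post-dose, filter paper soaked in 20% FeCl3 applied to the isolated left carotid artery for 10 min; thrombus weight recorded. Mean ± SEM, n = 10.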

[9] = AUC (0 to infinity) in Sprague-Dawley rat at 5 mg/kg,po measured up to 24 hrs by LC-MS/MS analysis; type: ADME, organism-based; design: time < 24 hrs, dose 5 mg/kg, route po; conditions: in vivo
[10] = Metabolic stability in dog liver microsomes assessed as intrinsic clearance at 0.1 µM measured up to 60 mins in presence of NADPH regeneration system by LC-MS/MS analysis; conditions: 1 h
Rattus norvegicus [11] = assay: Antithrombotic activity in anesthetized Wistar rat model of tail-bleeding assessed as increase in bleeding weight at 20 mg/kg, po administered as single dose measured at 1.5 hrs post dose; type: functional
Summary of the method: as §1

[12] = Cmax in Sprague-Dawley rat at 5 mg/kg,po measured up to 24 hrs by LC-MS/MS analysis; type: ADME, organism-based; design: time < 24 hrs, dose 5 mg/kg, route po; conditions: in vivo
[13] = Half life in Sprague-Dawley rat at 5 mg/kg,po measured up to 24 hrs by LC-MS/MS analysis; type: ADME, organism-based; conditions: in vivo
[14] = Metabolic stability in dog liver microsomes assessed as half life at […] measured up to 60 mins in presence of NADPH regeneration system by LC-MS/MS analysis; type: ADME, Canis lupus familiaris, Microsome
Rattus norvegicus [15] = assay: Antithrombotic activity in anesthetized Wistar rat model of tail-bleeding assessed as increase in bleeding weight at 40 mg/kg, po administered as single dose measured at 1.5 hrs post dose; type: functional
Summary of the method: as §1

[16] = Oral bioavailability in Sprague-Dawley rat at 5 mg/kg,po measured up to 24 hrs by LC-MS/MS analysis; type: ADME, organism-based; conditions: in vivo
Rattus norvegicus [17] = assay: Antithrombotic activity in anesthetized Wistar rat model of FeCL3-induced carotid artery thrombosis assessed as reduction in thrombus weight at 10 mg/kg, po administered as single dose measured at 1.5 hrs post dose; type: functional, organism-based
Summary of the method: as §2

Rattus norvegicus [18] = assay: Antithrombotic activity in anesthetized Wistar rat model of tail-bleeding assessed as increase in bleeding weight at […], po administered as single dose measured at 1.5 hrs post dose; type: functional
Rattus norvegicus [19] = assay: Antithrombotic activity in anesthetized Wistar rat model of FeCL3-induced carotid artery thrombosis assessed as reduction in thrombus weight po administered as single dose measured at 1.5 hrs post dose; type: functional
Summary of the method: as §2

[20] = Metabolic stability in rat liver microsomes assessed as intrinsic clearance at 0.1 µM measured up to 60 mins in presence of NADPH regeneration system by LC-MS/MS analysis; conditions: 1 h
[21] = Metabolic stability in human liver microsomes assessed as half life at […] measured up to 60 mins in presence of NADPH regeneration system by LC-MS/MS analysis; type: ADME, Microsome
[22] = Tmax in Sprague-Dawley rat at 5 mg/kg,po measured up to 24 hrs by LC-MS/MS analysis; type: ADME, organism-based; conditions: in vivo

## Cc1ccc(CS(=O)(=O)NC(=O)C2(C)CCN(c3nc4c(cc3C#N)C(=O)OC4)CC2)cc1
[1]
  intrinsic clearance: 10.1 mL/min/g
Homo sapiens
  pIC50: 5.53
[2]
  MRT: 3.64 h
Rattus norvegicus [3]
  Time: 33.09 min
Rattus norvegicus [4]
  ED100: 7.58 mg/kg
Rattus norvegicus [5]
  Activity: 0.39 g
[6]
  half-life: 1.48 h
Rattus norvegicus [7]
  Activity: 0.31 g
Rattus norvegicus [8]
  Activity: 56%
[9]
  AUC(0-inf): 4120 ng·h/mL
[10]
  intrinsic clearance: 116.3 mL/min/g
Rattus norvegicus [11]
  Activity: 0.43 g
[12]
  Cmax: 1660 ng/mL
[13]
  half-life: 2.91 h
[14]
  half-life: 1.62 h
Rattus norvegicus [15]
  Activity: 0.66 g
[16]
  bioavailability: 51%
Rattus norvegicus [17]
  Activity: Active
Rattus norvegicus [18]
  Activity: 0.24 g
Rattus norvegicus [19]
  ED50: 27 mg/kg
[20]
  intrinsic clearance: 10.6 mL/min/g
[21]
  half-life: 3.47 h
[22]
  Tmax: 0.25 h
